Bioassay records from PubChem BioAssay.
S1P4 ag: agonists of human S1P4 receptor | O95977 | S1P4-expressing cell line, agonist reporter assay | activation, % at 4.98 µM | hit rate 0.35% among 220,000 | AID 1509; in the data active means activation above about 11%;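 further: 0% = DMSO vehicle and 100% = reference agonist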
NPY Y2 blocker: NPY-Y2 (human) receptor antagonism; P49146; NPY-Y2 expressing cells, antagonist mode; inhibition, % at 2.7 µM; hit rate 0.99% among 140,000; AID 793; in the data active means inhibition above about 17%;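 further: 0% = vehicle with agonist challenge and 100% = reference antagonist with challenge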
NPY Y1 blocker: NPY-Y1 (human) receptor antagonism; P25929; HEK293-CNG Y1 cells, membrane potential fluorescence; NPY at EC95, then isoproterenol; inhibition, % at 3.6 µM; hit rate 1% among 200,000;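 active means inhibition above the campaign mean inhibition of all tested compounds plus 3 SD, cut at about 20% in these data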;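 further: 0% = DMSO wells given NPY plus isoproterenol and 100% = isoproterenol alone without NPY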
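Material: HEK293 cells co-expressing NPY Y1 receptor and cyclic-nucleotide gated channel. Timing: compound incubation 1 h at room temperature, readout 45 min post-stimulation. Signal: fluorescence, membrane potential probe.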
S1P4 antagonist: blocks the human S1P4 receptor. hit rate 0.26% among 220,000. S1P4-expressing cells, antagonist mode, reporter read-out. inhibition, % at 4.98 µM. AID 1510; in the data active means inhibition above about 29%;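 further: 0% = wells stimulated with agonist and 100% = vehicle wells without agonist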
NPY-Y2 PAM-ag: potentiators or agonists of human neuropeptide Y receptor Y2. cells expressing NPY-Y2, potentiator/agonist read-out. activation, % at 3.6 µM. hit rate 0.45% among 220,000; in the data active means activation above about 27%;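 further: cells stimulated with NPY near EC25 plus isoproterenol at EC100; 0% = vehicle plus submaximal agonist and 100% = vehicle plus saturating agonist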
NPY1 pot ag: potentiates or activates human NPY-Y1 receptor; P25929; hit rate 0.37% among 220,000; activation, % at 3.6 µM; AID 1304; NPY-Y1 expressing cells, potentiator/agonist activation; in the data active means activation above about 33%, passing the limit was not always enough;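 further: cells stimulated with NPY at EC10 then isoproterenol at EC100; 0% = low agonist plus stimulus and 100% = saturating agonist plus stimulus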
S1P4 ag conf: human S1P4 agonism, confirmation; hit rate 7% among 740; S1P4 agonist cell-based reporter assay; activation, % at 4.98 µM; shares compounds with S1P4 ag; AID 1523; in the data active means activation above about 12%;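 further: 0% = vehicle and 100% = full reference agonist response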
S1P1 ag: counter-screen for S1P4 agonists: agonists of human S1P1; shares compounds with S1P4 ag; S1P1 agonist cell-based assay, activation; activation, % at 4.98 µM; hit rate 4% among 740; in the data active means activation above about 21%;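 further: 0% = vehicle wells and 100% = reference agonist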
Target sequence (P21453 whole entry, looked up): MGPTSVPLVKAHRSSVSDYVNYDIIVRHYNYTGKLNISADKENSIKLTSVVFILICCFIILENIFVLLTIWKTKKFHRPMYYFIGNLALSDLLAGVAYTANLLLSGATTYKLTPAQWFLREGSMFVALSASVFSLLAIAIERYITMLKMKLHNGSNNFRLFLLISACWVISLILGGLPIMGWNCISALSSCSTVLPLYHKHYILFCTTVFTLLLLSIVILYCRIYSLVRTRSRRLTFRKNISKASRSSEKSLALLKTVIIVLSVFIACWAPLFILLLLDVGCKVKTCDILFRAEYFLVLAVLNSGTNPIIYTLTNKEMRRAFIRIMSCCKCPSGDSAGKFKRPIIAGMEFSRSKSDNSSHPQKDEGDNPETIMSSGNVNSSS
Starred values were filed as active, the others as inactive; x = not tested or not shown. Most compounds without a hit are left out; they make up all but 2.4% or so of the library.

SMILES	S1P4 ag	NPY Y2 blocker	NPY Y1 blocker	S1P4 antagonist	NPY-Y2 PAM-ag	NPY1 pot ag	S1P4 ag conf	S1P1 ag
Nc1nonc1NC(=O)CSc1ncccc1C(=O)O	44.8*	3.6	1.8	1.0	1.3	-3.2	-2.1	-1.2
COc1ccc(N2CCN(C(=O)NCc3ccc(OC)c(Cl)c3)CC2)cc1	15.7*	x	-0.7	-4.2	6.9	6.8	-2.4	-11.3
CC(C)(C)c1ccc(C(=O)NCC(=O)OCc2ccc([N+](=O)[O-])cc2)cc1	14.1*	10.0	-0.9	-9.0	-5.6	-16.3	-1.8	-6.8
CCN(CC)CCN(C(=O)CCOc1ccccc1)c1nc2ccc(F)cc2s1	0.4	x	8.7	-15.5	-7.4	-18.2	x	x
Clc1ccc(N2N=C(c3cccs3)CC2c2ccco2)cc1 (centres undefined)	14.1*	-2.5	7.5	-3.6	5.7	-6.8	18.9*	55.2*
O=C(/C=C/c1ccccc1)NC1CCSC1=O (centres undefined)	1.5	2.8	0.5	-17.3	-11.0	-1.7	x	x
Cn1c(=O)c2c(SCCN3CCOCC3)nc(C3CCCC3)nc2n(C)c1=O	0.1	x	3.0	-5.6	0.1	4.4	x	x
O=C(CN(CCO)c1ccccc1)Nc1ccc(Cl)c(S(=O)(=O)N2CCOCC2)c1	-0.6	x	13.2	-4.3	5.0	0.5	x	x
CCOC(=O)n1ccc(C(=O)Nc2ccccc2F)n1	15.9*	0.2	-9.9	3.2	-7.9	-3.4	-0.3	-8.9
Cc1ccc(CCNC(=O)c2nnn(-c3cc(C)cc(C)c3)c2N)cc1	11.0*	2.5	7.6	-11.6	4.0	6.6	-2.0	-3.2
CCC(C)(C)C(=O)Nc1cccc(Cl)c1C	1.3	x	-0.9	-1.4	6.3	-18.7	x	x
CSc1ccc(NC(=O)Nc2cccn(Cc3ccccc3)c2=O)cc1	33.5*	x	-0.8	-24.4	11.0	17.2	-1.0	6.0
Cc1cc(NC(=O)C2C3C(=O)N(Cc4ccc(Cl)cc4)C(C(=O)NCc4ccccc4)C34C=CC2(C)O4)no1 (centres undefined)	17.6*	4.4	-7.7	-14.9	3.2	1.2	-1.9	-5.7
CNS(=O)(=O)c1ccc(NC(=O)c2ccccn2)cc1	70.3*	3.5	1.2	8.7	8.3	2.2	-0.7	-2.9
Cc1ccc(S(=O)(=O)CNC(=O)c2ccccc2)cc1	23.9*	1.4	5.2	-2.0	-0.4	8.5	-2.4	1.3
O=C(CN1CCC(Cc2ccccc2)CC1)Nc1ccc2c(c1)OCCO2	412.6*	7.5	11.7	-5.3	-24.3	0.4	-1.5	-9.1
COCCNC(=O)C(OC(=O)C1=Cc2ccccc2OC1)C(C)C (centres undefined)	2.8	x	-1.3	-20.8	-15.3	-8.3	x	x
NC(=O)c1cc2ccc(O)cc2oc1=Nc1ccccc1	33.0*	3.5	-6.7	-47.0	10.9	27.0	0.6	6.4
COc1ccc2c(c1OC)C(=O)OC2Nc1ccccc1S(=O)(=O)C(F)F (centres undefined)	17.1*	2.5	-4.0	-32.1	0.3	-11.7	0.1	2.9
O=C(CNC(=O)c1ccccc1)OCc1cccc([N+](=O)[O-])c1	0.1	1.5	-0.5	-23.5	-12.4	-17.4	x	x
CC(=O)Nc1cccc(Oc2ncnc3scc(-c4ccc(C(C)C)cc4)c23)c1	-1.0	-1.8	7.2	-4.5	-21.1	-14.8	x	x
CCN(CC)C(=O)C1CCCN(Cc2nc(-c3cccs3)no2)C1 (centres undefined)	-0.2	x	2.2	8.1	-11.3	-9.8	x	x
CN(Cc1cc(=O)n2ccsc2n1)C1CCCCC1	92.9*	x	-0.7	0.1	-1.9	-1.3	-1.6	2.7
O=C(O)CC1COc2ccccc2N1C(=O)c1ccccc1Cl (centres undefined)	-0.5	x	-2.1	-17.0	-5.6	-14.9	x	x
CCC1CCCCN1C(=O)c1cccc(S(=O)(=O)Nc2cc(C(F)(F)F)ccc2Cl)c1 (centres undefined)	1.4	1.4	0.4	-11.6	4.7	11.5	x	x
SMILES	S1P4 ag	NPY Y2 blocker	NPY Y1 blocker	S1P4 antagonist	NPY-Y2 PAM-ag	NPY1 pot ag	S1P4 ag conf	S1P1 ag
C#CCNC(=O)C(C)c1ncc(C(F)(F)F)cc1Cl (centres undefined)	0.6	x	-6.3	-5.0	-0.6	-9.5	x	x
CCOC(=O)C1=C(C)N(CCCC(=O)O)C(=O)NC1c1ccccc1OS(=O)(=O)c1ccc(C)cc1 (centres undefined)	1.2	3.2	-5.4	7.5	-5.6	-7.5	x	x
C=CCN1C(=O)/C(=c2\sc3nc(=O)c(Cc4ccccc4)nn3c2=O)c2ccccc21	27.3*	x	x	-6.7	1.0	20.8	-1.4	0.8
CCOC(=O)C1CCN(c2ncnc3c2oc2ccc(Cl)cc23)CC1	186.9*	19.2*	17.9	-1.4	-20.1	-60.9	-2.3	-1.3
O=C(NCc1ccccc1)C(c1ccc(F)cc1)N(Cc1ccco1)C(=O)c1ccccn1 (centres undefined)	40.2*	3.8	2.8	-3.8	-18.6	-1.9	-2.8	-2.9
Cc1cc(=O)[nH]c(N/N=C/c2c(O)n(-c3ccccc3)c(=O)c3ccccc23)n1	29.2*	1.3	0.1	-0.4	15.7	0.4	-1.1	-4.1
CCOC(=O)c1ccc(NC(=O)N2CCN(Cc3cccc(F)c3)CC2)cc1	17.3*	-1.7	1.4	7.2	0.9	4.3	-1.6	1.7
Cc1ccc(NC(=O)COC(=O)CN2C(=O)COc3ccccc32)cc1	28.8*	-0.6	-3.8	-14.8	6.3	-27.4	-1.9	3.1
CC(NC(=O)c1cnc2n(c1=O)CCS2)c1ccccc1 (centres undefined)	-0.2	3.1	0.3	-1.0	-16.4	3.2	x	x
Cc1nnc(SCCn2c(N3CCN(C)CC3)nc3c2c(=O)n(C)c(=O)n3C)s1	45.0*	-3.0	-2.9	-6.6	-4.6	4.0	0.0	8.6
C=CCn1c(C)c(C(C)=O)c(N2CCCC2)nc1=S	2.9	5.8	0.0	13.1	2.6	9.0	x	x
CN(C(=O)COc1ccc(S(=O)(=O)N2CCOCC2)cc1[N+](=O)[O-])C1CCS(=O)(=O)C1 (centres undefined)	1.1	x	x	-10.1	2.6	-3.9	x	x
Cn1ccnc1C1CCCCN1Cc1nc(Cc2cccc(C(F)(F)F)c2)no1 (centres undefined)	0.0	x	7.5	-2.3	-9.2	-8.0	x	x
CC(C)CC(=O)NC(c1ccccc1Cl)c1c(O)ccc2ccccc12 (centres undefined)	13.0*	-1.6	1.6	-8.5	4.2	11.2	-0.8	0.4
Cc1cc(=O)oc2cc3c(cc12)OCCN3	11.5*	0.6	3.8	-9.5	0.6	2.5	5.3	5.0
COc1ccc(NC(=S)c2ccncc2)cc1	18.7*	2.6	3.2	-23.8	-1.1	-14.4	-2.2	-6.1
CC(OC(=O)c1cc2sccc2n1C)C(=O)NCc1cccs1 (centres undefined)	22.5*	6.3	10.1	-6.8	-5.6	-7.1	-2.5	2.9
